# From ChEMBL document CHEMBL1177893, “Evaluation of labdane derivatives as potential anti-inflammatory agents” (Eur J Med Chem, 2010)
# Calls of active or inactive are those of the source. The rule behind the calls is not given here.
# Legend:
# [1] = system: RAW264.7; assay: Antiinflammatory activity in mouse RAW264.7 cells assessed as inhibition of LPS-induced nitrite production at 50 uM treated 30 mins before LPS challenge measured after 24 hrs by Griess method; format: functional, cell-based
# Outline: (§1)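 RAW 264.7 cells pre-incubated 30 min with compound (1, 2, 5, 10, 25 µM; range tested up to 50 µM), then LPS 250 ng/ml for 24 h. Medium nitrite measured by Griess reaction (sulfanilamide/naphthylethylenediamine in phosphoric acid, 10 min room temperature), read spectrophotometrically. IC50 is the concentration giving 50% inhibition of NO release. Three independent experiments in triplicate.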
# [2] = system: RAW264.7; assay: Antiinflammatory activity in mouse RAW264.7 cells assessed as inhibition of LPS-induced PGE2 production treated 30 mins before LPS challenge measured after 24 hrs by ELISA; format: functional, cell-based
# Outline: (§2)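 RAW 264.7 macrophages pretreated 30 min with compound, then stimulated with LPS 250 ng/ml for 24 h. PGE2 in culture medium quantified in duplicate by EIA kit. IC50 is the concentration giving 50% inhibition of PGE2 release. Three independent experiments in triplicate.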
# [3] = system: RAW264.7; assay: Antiinflammatory activity in mouse RAW264.7 cells assessed as inhibition of LPS-induced nitrite production treated 30 mins before LPS challenge measured after 24 hrs by Griess method; format: functional, cell-based; outline: as §1
# [4] = Cytotoxicity against LPS-stimulated mouse RAW264.7 cells assessed as cell viability at 1 uM after 24 hrs by MTT assay; format: cell-based; details: LPS-stimulated RAW264.7 cells, read-out: Activity
# Outline: (§3)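 RAW 264.7 cells plated at 10⁵ cells/well, pre-incubated 30 min with compound (1-25 µM), then LPS 250 ng/ml for 24 h. MTT added for 4 h at 37 °C; formazan dissolved in DMSO, absorbance read at 540 nm. Viability expressed relative to untreated controls. Triplicate wells, at least three independent experiments.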
# [5] = system: RAW264.7; assay: Cytotoxicity against LPS-stimulated mouse RAW264.7 cells assessed as cell viability at 25 uM after 24 hrs by MTT assay; format: cell-based; details: raw264.7, 24 h; outline: as §3
# [6] = system: RAW264.7; assay: Cytotoxicity against LPS-stimulated mouse RAW264.7 cells assessed as cell viability at 10 uM after 24 hrs by MTT assay; format: cell-based; details: raw264.7, 24 h; outline: as §3
# [7] = system: RAW264.7; assay: Antiinflammatory activity in mouse RAW264.7 cells assessed as inhibition of LPS-induced nitrite production at 25 uM treated 30 mins before LPS challenge measured after 24 hrs by Griess method; format: functional, cell-based; outline: as §1
# [8] = system: Mus musculus; assay: Antiinflammatory activity in Swiss mouse ear homogenates assessed as reduction of 12-O-tetradecanoylphorbol acetate-induced myeloperoxidase activity at 0.25 to 1 mg/ear administered topically measured after 4 hrs; format: functional, organism-based
# Outline: (§4)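 TPA ([…]) applied to inner and outer surfaces of right ear of Swiss mice (20-25 g); test agent applied topically in acetone 30 min before TPA. Mice killed after 4 h; equal ear punches weighed, edema as right-over-left weight increase. MPO measured in saline homogenate supernatants (10,000g, 15 min, 4 °C) with tetramethylbenzidine substrate, pH 5.4 phosphate. Three independent experiments in triplicate.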
# [9] = system: RAW264.7; assay: Antiinflammatory activity in mouse RAW264.7 cells assessed as inhibition of LPS-induced PGE2 production at 25 uM treated 30 mins before LPS challenge measured after 24 hrs by ELISA; format: functional, cell-based; outline: as §2
# [10] = system: Mus musculus; assay: Antiinflammatory activity in Swiss mouse assessed as reduction of 12-O-tetradecanoylphorbol acetate-induced ear swelling at 0.25 to 1 mg/ear administered topically measured after 4 hrs; format: functional, organism-based; outline: as §4
IC50 [2],IC50 [3],Activity [8],Compound,inhibition [1],inhibition [2],inhibition [3],"viability at 24 h, 1 µM [4]",Activity [5],Activity [6],inhibition [7],inhibition [9],Activity [10]
> 50 µM,> 50 µM,–,C[C@@H](CC[C@@H]1[C@@]2(C)CCCC(C)(C)[C@@H]2CC[C@@]1(C)O)CC(=O)O [LABDANIC ACID],–,–,–,80%,–,–,–,–,–
> 50 µM,> 50 µM,–,CCCCCCCCCCCC(=O)OCC[C@@H](C)CC[C@@H]1[C@@]2(C)CCCC(C)(C)[C@@H]2CC[C@@]1(C)O,–,–,–,80%,–,–,–,–,–
> 50 µM,> 50 µM,–,C[C@H](CC=O)CC[C@@H]1[C@@]2(C)CCCC(C)(C)[C@@H]2CC[C@@]1(C)O,–,–,–,80%,–,–,–,–,–
10 µM,5 µM,Active,COC(=O)C[C@@H](C)CC[C@@H]1[C@@]2(C)CCCC(C)(C)[C@@H]2CC[C@@]1(C)O [LABDANIC ACID METHYL ESTER],–,Dose-dependent effect,Dose-dependent effect,95%,–,Non-toxic,Active,Active,Active

# Continued, molecule first:
Compound,IC50 [2],IC50 [3],Activity [8],inhibition [1],inhibition [2],inhibition [3],"viability at 24 h, 1 µM [4]",Activity [5],Activity [6],inhibition [7],inhibition [9],Activity [10]
CC(=N)NCc1cccc(CN)c1,–,–,–,Active,–,–,–,–,–,–,–,–
CC1=C(CC[C@H](C)CCO)[C@@]2(C)CCCC(C)(C)[C@@H]2CC1,20 µM,15 µM,–,–,Dose-dependent effect,Dose-dependent effect,75%,Toxic,–,–,–,–
C[C@H](CCO)CC[C@@]1(C)C2=C(CC[C@@H]1C)C(C)(C)CCC2,25 µM,10 µM,–,–,Dose-dependent effect,Dose-dependent effect,75%,Toxic,–,–,–,–
CC(=O)OCC[C@@H](C)CC[C@@H]1[C@@]2(C)CCCC(C)(C)[C@@H]2CC[C@@]1(C)O,25 µM,15 µM,–,–,Dose-dependent effect,Dose-dependent effect,90%,–,Non-toxic,–,–,–
C[C@H](CCOC(=O)c1ccc(Br)cc1)CC[C@@H]1[C@@]2(C)CCCC(C)(C)[C@@H]2CC[C@@]1(C)O,> 50 µM,> 50 µM,–,–,–,–,80%,–,–,–,–,–
C[C@H](CCO)CC[C@@H]1[C@@]2(C)CCCC(C)(C)[C@@H]2CC[C@@]1(C)O [LABDANEDIOL],25 µM,15 µM,–,–,Dose-dependent effect,Dose-dependent effect,40%,–,Toxic,–,–,–
